Assay type in all cases: functional
Experiment [1] concerns Staphylococcus aureus. Put plainly: Antibacterial activity against epidemic methicillin-resistant Staphylococcus aureus 16 expressing mecA after 18 hrs by MTT assay. The method in brief: (§1)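 Broth microdilution MIC in Mueller-Hinton broth supplemented to 20 mg/L Ca2+ and 10 mg/L Mg2+. Overnight cultures were adjusted in 0.9% saline to 5 × 10^5 cfu against a McFarland standard, and the sample was serially diluted in broth. Plates included growth, sterile and 3.125% DMSO controls and were incubated 18 h at 37 °C. MICs were determined in duplicate.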

Experiment [2] deals with Staphylococcus aureus. Put plainly: Antibacterial activity against Staphylococcus aureus ATCC 25923 after 18 hrs by MTT assay. The settings on record: ATCC 25923, 18 h. The gist of the method: as §1
The test system of experiment [3] is Staphylococcus aureus. Nature of the experiment: Antibacterial activity against epidemic methicillin-resistant Staphylococcus aureus 15 after 18 hrs by MTT assay. The method in brief:
as §1
(In general: Formazan colour is commonly taken as a measure of viable cells.)

Experiment [4] relates to Staphylococcus aureus. Nature of the experiment: Antibacterial activity against methicillin-resistant Staphylococcus aureus XU212 expressing TetK efflux pump after 18 hrs by MTT assay. The settings on record: XU212, 18 h. The method in brief: as §1
Experiment [5] deals with Staphylococcus aureus. Put plainly: Antibacterial activity against Staphylococcus aureus 1199B overexpressing NorA efflux pump after 18 hrs by MTT assay. The gist of the method: as §1
Experiment [6] relates to Staphylococcus aureus. Nature of the experiment: Antibacterial activity against Staphylococcus aureus […] expressing MsrA macrolide efflux pump after 18 hrs by MTT assay. The gist of the method:
as §1

This is an account of results in ChEMBL document CHEMBL1155804, “Brominated diterpenes with antibacterial activity from the red alga Sphaerococcus coronopifolius” (2008).

Converted amounts (≈) assume the structure as drawn.

For the molecule `CC(C)[C@@H]1C[C@H](OO)C=C2[C@@H]3[C@](C)(O)[C@H](O)C[C@H](Br)[C@@]3(C)CC[C@@]21CBr`, the MIC in the experiment with Staphylococcus aureus [1] stood at 16 µg/mL (≈ 32.2 µM); in the experiment with Staphylococcus aureus [2] it was 32 µg/mL (≈ 64.5 µM); against Staphylococcus aureus [3] it was 16 µg/mL (≈ 32.2 µM); with Staphylococcus aureus [4], 16 µg/mL (≈ 32.2 µM); in the experiment on Staphylococcus aureus [5] it was 16 µg/mL (≈ 32.2 µM); with Staphylococcus aureus [6], 16 µg/mL (≈ 32.2 µM).

On to `CC(C)[C@@H]1C[C@H](OO)C=C2[C@@H]3[C@](C)(O)[C@@H](O)C[C@H](Br)[C@@]3(C)CC[C@@]21CBr`, for which the MIC in the experiment on Staphylococcus aureus [1] came out at 16 µg/mL (≈ 32.2 µM); in the experiment with Staphylococcus aureus [2], 32 µg/mL (≈ 64.5 µM); against Staphylococcus aureus [3], 16 µg/mL (≈ 32.2 µM); against Staphylococcus aureus [4], 16 µg/mL (≈ 32.2 µM); in the experiment on Staphylococcus aureus [5], 16 µg/mL (≈ 32.2 µM); in the experiment on Staphylococcus aureus [6] it was 16 µg/mL (≈ 32.2 µM).

Consider `CC(C)[C@@H]1C[C@H](O)C=C2[C@H]3[C@](C)(CC[C@@]21CBr)[C@@H](Br)CC[C@@]3(C)O`, for which the MIC with Staphylococcus aureus [1], against Staphylococcus aureus [2], with Staphylococcus aureus [3], in the experiment on Staphylococcus aureus [4], with Staphylococcus aureus [5] and in the experiment on Staphylococcus aureus [6] was 16 µg/mL (≈ 34.5 µM) each time.

`CC(C)[C@@H]1CC[C@H](O)[C@H]2[C@H]3[C@@](C)(C=CC(=O)[C@]3(C)O)CC[C@@]21CBr`: the MIC in the experiment with Staphylococcus aureus [1] was determined as 0.25 µg/mL (≈ 0.626 µM); in the experiment on Staphylococcus aureus [2], 0.5 µg/mL (≈ 1.25 µM); against Staphylococcus aureus [3], 0.5 µg/mL (≈ 1.25 µM); against Staphylococcus aureus [4], 1 µg/mL (≈ 2.5 µM); against Staphylococcus aureus [5], 0.5 µg/mL (≈ 1.25 µM); against Staphylococcus aureus [6], 1 µg/mL (≈ 2.5 µM).

As for `CC(C)[C@@H]1CC[C@H](O)[C@H]2[C@H]3[C@](C)(CC[C@@]21CBr)[C@@H](Br)CC[C@]3(C)O`, the MIC came to 1 µg/mL (≈ 2.14 µM) against Staphylococcus aureus [1]; 2 µg/mL (≈ 4.29 µM) in the experiment on Staphylococcus aureus [2]; 2 µg/mL (≈ 4.29 µM) against Staphylococcus aureus [3]; 2 µg/mL (≈ 4.29 µM) in the experiment with Staphylococcus aureus [4]; 1 µg/mL (≈ 2.14 µM) against Staphylococcus aureus [5]; 2 µg/mL (≈ 4.29 µM) with Staphylococcus aureus [6].

`CCn1cc(C(=O)O)c(=O)c2cc(F)c(N3CCNCC3)cc21` [NORFLOXACIN]: the MIC was determined as 128 µg/mL (≈ 401 µM) against Staphylococcus aureus [1]; 0.5 µg/mL (≈ 1.57 µM) against Staphylococcus aureus [2]; 0.5 µg/mL (≈ 1.57 µM) against Staphylococcus aureus [3]; 8 µg/mL (≈ 25.1 µM) with Staphylococcus aureus [4]; 32 µg/mL (≈ 100 µM) in the experiment with Staphylococcus aureus [5]; 1 µg/mL (≈ 3.13 µM) against Staphylococcus aureus [6].

`CC(C)[C@@H]1CC[C@H](O)[C@H]2[C@H]3[C@](C)(CC[C@@]21CBr)[C@@H](Br)CC(=O)[C@]3(C)O`: the MIC in the experiment on Staphylococcus aureus [1] is 64 µg/mL (≈ 133 µM); against Staphylococcus aureus [2], 32 µg/mL (≈ 66.6 µM); against Staphylococcus aureus [3], 128 µg/mL (≈ 267 µM); against Staphylococcus aureus [4] it was 32 µg/mL (≈ 66.6 µM); with Staphylococcus aureus [5] it was 32 µg/mL (≈ 66.6 µM); against Staphylococcus aureus [6], 32 µg/mL (≈ 66.6 µM).

One may read the MIC as the lowest concentration that inhibits growth of the organism.
